In publication PMC3987113 (Toxicology and applied pharmacology, 2009):
Values joined by “and” are separate entries in the source; they are usually repeats but may differ in a detail not shown here. Identical values can stand only once. “Also recorded” adds a separate entry of the source. Like-named read-outs stand apart in the source and are kept apart here.

How the values were obtained:
[1] = Body and liver weights, 24 h dose-response study; type: in vivo, C57BL/6 mice; details: for Liver weight / Relative liver weight / Body weight gain / Terminal body weight: 24 h; for Liver weight / Relative liver weight / Terminal body weight: mean ± SD, n=5; for Body weight gain: terminal body weight divided by body weight prior to dosing; for Terminal body weight: single gavage
How it was run: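 Immature ovariectomized female C57BL/6 mice, acclimatized 3 days, received a single oral gavage on PND 28 of 1, 3, 10, 30, 100 or 300 mg/kg test compound or sesame oil vehicle (0.1 ml), n=5 per group, sacrificed 24 h later. Compound was dissolved in acetone, diluted in sesame oil and the acetone evaporated under nitrogen. Analysis by ANOVA with Tukey's or Dunnett's post hoc test, p<0.05.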

[2] = Body and liver weights, time course study; type: in vivo, C57BL/6 mice; details: for Liver weight / Relative liver weight / Body weight gain / Terminal body weight: 300 mg/kg PCB153 or 30 μg/kg TCDD, mean ± SD, n=5; for Body weight gain: terminal body weight divided by body weight prior to dosing
[3] = Hepatic tissue level quantification by HRGC/HRMS; type: in vivo, C57BL/6 mice; details: liver
[4] = test system: liver of immature, ovariectomized C57BL/6 mice; assay: Liver histopathology; type: in vivo
[5] = test system: hepatic gene expression; assay: Hepatic gene expression, Agilent 4 x 44K microarrays; type: in vivo, C57BL/6 mice
[6] = test system: Cyp2c55; assay: Dose-response modeling of microarray data; type: in vivo, C57BL/6 mice; details: C57BL/6, mouse, liver, oral
[7] = test system: Cyp2b10; assay: Dose-response modeling of microarray data; type: in vivo, C57BL/6 mice; details: C57BL/6, mouse, liver, oral
[8] = test system: hepatic gene expression; assay: Dose-response modeling of microarray data; type: in vivo, C57BL/6 mice; details: Mus musculus, 24 h
[9] = test system: hepatic gene expression; assay: QRT-PCR verification of hepatic gene expression; type: in vivo, C57BL/6 mice
[10] = 300 mg/kg PCB153 or 30 μg/kg TCDD
[11] = hepatic mRNA, 300 mg/kg PCB153, maximum fold change, |fold change|≥1.5, P1(t)≥0.985
[12] = hepatic mRNA, 300 mg/kg PCB153, maximum fold change, |fold change|≥1.5, P1(t)≥0.985, 300 mg/kg

Clc1cc(Cl)c(-c2cc(Cl)c(Cl)cc2Cl)cc1Cl [PCB153, 2,2′,4,4′,5,5′-hexachlorobiphenyl]
Liver weight ([1]; 1 mg/kg): 0.850 ± 0.121 g
Relative liver weight ([1]; 1 mg/kg): 0.059 ± 0.002
Body weight gain ([1]; 1 mg/kg): 1.1 ± 0.0
Terminal body weight ([1]; 1 mg/kg): 14.3 ± 1.8 g
Liver weight ([1]; 3 mg/kg): 0.865 ± 0.119 g
Relative liver weight ([1]; 3 mg/kg): 0.060 ± 0.002
Body weight gain ([1]; 3 mg/kg): 1.1 ± 0.0
Terminal body weight ([1]; 3 mg/kg): 14.4 ± 1.7 g
Liver weight ([1]; 10 mg/kg): 0.721 ± 0.073 g
Relative liver weight ([1]; 10 mg/kg): 0.056 ± 0.004
Body weight gain ([1]; 10 mg/kg): 1.1 ± 0.1
Terminal body weight ([1]; 10 mg/kg): 12.7 ± 1.1 g
Liver weight ([1]; 30 mg/kg): 0.836 ± 0.066 g
Relative liver weight ([1]; 30 mg/kg): 0.062 ± 0.001
Body weight gain ([1]; 30 mg/kg): 1.1 ± 0.0
Terminal body weight ([1]; 30 mg/kg): 13.4 ± 1.0 g
Liver weight ([1]; 100 mg/kg): 0.829 ± 0.071 g
Relative liver weight ([1]; 100 mg/kg): 0.060 ± 0.002
Body weight gain ([1]; 100 mg/kg): 1.1 ± 0.0
Terminal body weight ([1]; 100 mg/kg): 13.8 ± 1.1 g
Effect on relative liver weight (RLW), dose-response study ([1]; 300 mg/kg PCB153, 24 h): significantly increased RLW at 24 h
Liver weight ([1]; 300 mg/kg): 0.855 ± 0.152 g
Relative liver weight ([1]; 300 mg/kg): 0.067 ± 0.003
Body weight gain ([1]; 300 mg/kg): 1.1 ± 0.0
Terminal body weight ([1]; 300 mg/kg): 12.7 ± 1.9 g
Effect on relative liver weight (RLW), time course study ([2]; 300 mg/kg PCB153): increased (p<0.05) relative liver weight (RLW) at 72 and 168 h
Liver weight ([2]; 4 h): 0.712 ± 0.048 g
Relative liver weight ([2]; 4 h): 0.057 ± 0.001
Body weight gain ([2]; 4 h): 1.0 ± 0.0
Terminal body weight ([2]; 4 h after single gavage): 12.5 ± 0.8 g
Liver weight ([2]; 12 h): 0.730 ± 0.075 g
Relative liver weight ([2]; 12 h): 0.056 ± 0.003
Body weight gain ([2]; 12 h): 1.0 ± 0.0
Terminal body weight ([2]; 12 h after single gavage): 13.0 ± 0.6 g
Liver weight ([2]; 24 h): 0.813 ± 0.137 g
Relative liver weight ([2]; 24 h): 0.061 ± 0.009
Body weight gain ([2]; 24 h): 1.1 ± 0.0
Terminal body weight ([2]; 24 h after single gavage): 13.3 ± 0.9 g
Liver weight ([2]; 72 h): 1.086 ± 0.135 g
Relative liver weight ([2]; 72 h): 0.069 ± 0.007
Body weight gain ([2]; 72 h): 1.1 ± 0.0
Terminal body weight ([2]; 72 h after single gavage): 15.7 ± 0.7 g
Liver weight ([2]; 168 h): 1.280 ± 0.074 g
Relative liver weight ([2]; 168 h): 0.072 ± 0.002
Body weight gain ([2]; 168 h): 1.4 ± 0.1
Terminal body weight ([2]; 168 h after single gavage): 17.9 ± 1.2 g
Effect on body weight gain ([2]; any of the PCB153 doses or time points): No significant decreases in body weight gain
Hepatic PCB153 levels in dose-response study ([3]; 24 h, 1-300 mg/kg, significantly different from controls): dose-dependent increase in hepatic levels
Decrease of hepatic level after 7 days ([3]; 168 h vs 24 h, single gavage 300 mg/kg PCB153 or 30 μg/kg TCDD): ~ 3.3 fold
Hepatocellular hypertrophy, time course study ([4]; 300 mg/kg PCB153): increasing hypertrophic responses between 24 and 168 h; also recorded: induced hepatocellular hypertrophy between 24 and 168 h
Hepatocellular vacuolization, dose-response study ([4]; 300 mg/kg PCB153, 24 h): induced the highest levels of hepatocellular vacuolization
Hepatic lipid accumulation, Oil Red O staining [4, 10]: no fatty accumulation
Necrosis and immune (mixed) cell infiltration in liver [4, 10]: did not elicit immune cell infiltration or necrosis; also recorded: absent; also recorded: did not induce necrosis or immune cell infiltration
Hepatic inflammation ([4]; 300 mg/kg PCB153 or 30 μg/kg TCDD, time course): almost absent
Hepatocellular vacuolization, time course study ([4]; 300 mg/kg PCB153 or 30 μg/kg TCDD, Fig. 2 at 168 h): minimal vacuolization and hepatocellular hypertrophy
Hepatocellular hypertrophy, dose-response study ([4]; PCB153, 24 h): incidences of hypertrophy were not observed
Induction of CAR/PXR regulated genes Cyp2b10, Cyp3a11, Ces2, Insig2, Abcc3 ([5]; PCB153 dose-response study): dose-dependently induced
PCB153 fold change, Abcc3 [5, 11]: 1.9 fold
PCB153 fold change, Acsl3 [5, 11]: −3.1 fold
PCB153 fold change, Agpat4 [5, 11]: −1.9 fold
PCB153 fold change, Akr1b7 [5, 11]: 22.1 fold
PCB153 fold change, Akr1c20 [5, 11]: −2.3 fold
PCB153 fold change, Aox1 [5, 11]: 2.9 fold
PCB153 fold change, Cdca2 [5, 11]: 2.8 fold
PCB153 fold change, Cds2 [5, 11]: 1.7 fold
PCB153 fold change, Ces2 [5, 11]: 5.8 fold
PCB153 fold change, Cyp2b9 [5, 11]: 7.6 fold
PCB153 fold change, Cyp2b10 [5, 11]: 27.5 fold
PCB153 fold change, Cyp2b23 [5, 11]: 19.7 fold
PCB153 fold change, Cyp2c54 [5, 11]: 2.4 fold
PCB153 fold change, Cyp3a25 [5, 11]: 3.8 fold
PCB153 fold change, Dhfr [5, 11]: −2.1 fold
PCB153 fold change, Elovl6 [5, 11]: −3.8 fold
PCB153 fold change, Fasn [5, 11]: −3.9 fold
PCB153 fold change, Fmo5 [5, 11]: 3.0 fold
PCB153 fold change, Gadd45a [5, 11]: 2.0 fold
PCB153 fold change, Gpx2 [5, 11]: 1.7 fold
PCB153 fold change, Gsta2 [5, 11]: 4.1 fold
PCB153 fold change, Gstm4 [5, 11]: 4.0 fold
PCB153 fold change, Gstt3 [5, 11]: 1.7 fold
PCB153 fold change, Hmgcr [5, 11]: −5.3 fold
PCB153 fold change, Hsd17b2 [5, 11]: −2.0 fold
PCB153 fold change, Insig2 [5, 11]: 5.9 fold
PCB153 fold change, Mad1l1 [5, 11]: 2.4 fold
PCB153 fold change, Myc [5, 11]: 2.9 fold
PCB153 fold change, Nol3 [5, 11]: 4.9 fold
PCB153 fold change, Pla2g12a [5, 11]: 1.7 fold
PCB153 fold change, Slc1a4 [5, 11]: −2.5 fold
PCB153 fold change, Slc23a1 [5, 11]: 2.3 fold
PCB153 fold change, Smpd3 [5, 11]: 10.8 fold
PCB153 fold change, Srebf1 [5, 11]: −2.4 fold
PCB153 fold change, Srebf2 [5, 11]: −2.1 fold
PCB153 fold change, Ugdh [5, 11]: 2.5 fold
PCB153 fold change, Cyp2c55 [5, 12]: 48 fold and 48.4 fold
PCB153 fold change, Gadd45b [5, 12]: 10.7 fold
PCB153 fold change, Zwint [5, 12]: 1.8 fold
Ccl9 expression ([5]; hepatic mRNA, PCB153): induced expression
Down-regulation of Acsl3, Srebf1 and Srebf2 ([5]; hepatic mRNA, PCB153): −2.1 to −3.1 fold
ED50 at 24 h [6]: 31.7 mg/kg
ED50 at 24 h [7]: 38.1 mg/kg
ED50 ([8]; read-out: ED50, Abcc3): 2.9 mg/kg
ED50 ([8]; read-out: ED50, Entpd5): 34.2 mg/kg
ED50 ([8]; read-out: ED50, Nol3): 33.9 mg/kg
Induction of AhR-battery genes (Cyp1a1, Cyp1a2, Tiparp) ([9]; 300 mg/kg PCB153 compared to TCDD, Fig. 6A-B): modestly induced
Cyp1a2 induction ([9]; hepatic mRNA, time course, 30 μg/kg TCDD (Fig. 6A) or 300 mg/kg PCB153 (Fig. 6B)): ~ 1.8 fold
Elovl5 fold change ([9]; hepatic mRNA, time course, 300 mg/kg PCB153 or 30 μg/kg TCDD (Fig. 6A-B)): −1.9 fold
